Measurements: ChEMBL document CHEMBL1687780, “Mutations in 23S rRNA at the peptidyl transferase center and their relationship to linezolid binding and cross-resistance” (2010)
Converted amounts (≈) assume the structure as drawn.

Columns and labels:
Type in all cases: functional
[1] = system: Mycolicibacterium smegmatis; test: Antibacterial activity against Mycobacterium smegmatis harboring 23S rRNA C2571G mutant after 24 generation times
Summary of the method: (§1)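 M. smegmatis SMR5 strains with one rRNA operon on a plasmid integrated at attB, grown in LB + 0.05% Tween 80 at 37°C to visible growth, diluted to OD600 0.02, and mixed 1:1 with 2-fold antibiotic dilutions. Tested ranges were linezolid 0.125–64 μg/ml and chloramphenicol, clindamycin, valnemulin 1–512 μg/ml. Incubation ran 37°C for 24 generation times of each strain. MIC was the lowest concentration with complete visual inhibition. Parent/wild-type controls were on each plate.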

[2] = system: Mycolicibacterium smegmatis; test: Antibacterial activity against Mycobacterium smegmatis harboring 23S rRNA G2576U mutant after 24 generation times; summary of the method: as §1
[3] = system: Mycolicibacterium smegmatis; test: Antibacterial activity against wild type Mycobacterium smegmatis after 24 generation times; summary of the method: as §1
[4] = system: Mycolicibacterium smegmatis; test: Antibacterial activity against Mycobacterium smegmatis harboring 23S rRNA C2612A mutant after 24 generation times; summary of the method: as §1
[5] = system: Mycolicibacterium smegmatis; test: Antibacterial activity against Mycobacterium smegmatis harboring 23S rRNA G2505A mutant after 24 generation times; summary of the method: as §1
[6] = system: Mycolicibacterium smegmatis; test: Antibacterial activity against Mycobacterium smegmatis harboring 23S rRNA C2055A, A2572U mutant after 24 generation times; summary of the method: as §1
[7] = system: Mycolicibacterium smegmatis; test: Antibacterial activity against Mycobacterium smegmatis harboring 23S rRNA A2453U mutant after 24 generation times; summary of the method: as §1
[8] = system: Mycolicibacterium smegmatis; test: Antibacterial activity against Mycobacterium smegmatis harboring 23S rRNA C2499U mutant after 24 generation times; summary of the method: as §1
[9] = system: Mycolicibacterium smegmatis; test: Antibacterial activity against Mycobacterium smegmatis harboring 23S rRNA G2032A, C2499A mutant after 24 generation times; summary of the method: as §1
[10] = system: Mycolicibacterium smegmatis; test: Antibacterial activity against Mycobacterium smegmatis harboring 23S rRNA A2503G mutant after 24 generation times; summary of the method: as §1
[11] = system: Mycolicibacterium smegmatis; test: Antibacterial activity against Mycobacterium smegmatis SZ558 after 24 generation times; summary of the method: as §1
[12] = system: Mycolicibacterium smegmatis; test: Antibacterial activity against Mycobacterium smegmatis harboring 23S rRNA A2058G mutant after 24 generation times; summary of the method: as §1
[13] = system: Mycolicibacterium smegmatis; test: Antibacterial activity against Mycobacterium smegmatis harboring 23S rRNA G2032A, U2504G mutant after 24 generation times; summary of the method: as §1
[14] = system: Mycolicibacterium smegmatis; test: Antibacterial activity against Mycobacterium smegmatis harboring 23S rRNA G2032C mutant after 24 generation times; summary of the method: as §1
[15] = system: Mycolicibacterium smegmatis; test: Antibacterial activity against Mycobacterium smegmatis harboring 23S rRNA C2055A, U2504G mutant after 24 generation times; summary of the method: as §1
[16] = system: Mycolicibacterium smegmatis; test: Antibacterial activity against Mycobacterium smegmatis harboring 23S rRNA U2504G mutant after 24 generation times; summary of the method: as §1
[17] = system: Mycolicibacterium smegmatis; test: Antibacterial activity against Mycobacterium smegmatis harboring 23S rRNA A2572U1 mutant after 24 generation times; summary of the method: as §1
[18] = system: Mycolicibacterium smegmatis; test: Antibacterial activity against Mycobacterium smegmatis harboring 23S rRNA C2499A2 mutant after 24 generation times; summary of the method: as §1
[19] = system: Mycolicibacterium smegmatis; test: Antibacterial activity against Mycobacterium smegmatis harboring 23S rRNA G2032A mutant after 24 generation times; summary of the method: as §1
[20] = system: Mycolicibacterium smegmatis; test: Antibacterial activity against Mycobacterium smegmatis harboring 23S rRNA C2055A mutant after 24 generation times; summary of the method: as §1

SMILES	MIC [1] [µg/mL]	MIC [2] [µg/mL]	MIC [3] [µg/mL]	MIC [4] [µg/mL]	MIC [5] [µg/mL]	MIC [6] [µg/mL]	MIC [7] [µg/mL]	MIC [8] [µg/mL]	MIC [9] [µg/mL]	MIC [10] [µg/mL]	MIC [11] [µg/mL]	MIC [12] [µg/mL]	MIC [13] [µg/mL]	MIC [14] [µg/mL]	MIC [15] [µg/mL]	MIC [16] [µg/mL]	MIC [17] [µg/mL]	MIC [18] [µg/mL]	MIC [19] [µg/mL]	MIC [20] [µg/mL]
CC(=O)NC[C@H]1CN(c2ccc(N3CCOCC3)c(F)c2)C(=O)O1 [LINEZOLID]	4 (≈ 11.9 µM)	64 (≈ 190 µM)	2 (≈ 5.93 µM)	4 (≈ 11.9 µM)	16 (≈ 47.4 µM)	64 (≈ 190 µM)	4 (≈ 11.9 µM)	2 (≈ 5.93 µM)	8 (≈ 23.7 µM)	8 (≈ 23.7 µM)	2 (≈ 5.93 µM)	2 (≈ 5.93 µM)	64 (≈ 190 µM)	4 (≈ 11.9 µM)	32 (≈ 94.9 µM)	8 (≈ 23.7 µM)	4 (≈ 11.9 µM)	2 (≈ 5.93 µM)	2 (≈ 5.93 µM)	0.5 (≈ 1.48 µM)
O=C(N[C@H](CO)[C@H](O)c1ccc([N+](=O)[O-])cc1)C(Cl)Cl [CHLORAMPHENICOL]	32 (≈ 99 µM)	256 (≈ 792 µM)	32 (≈ 99 µM)	64 (≈ 198 µM)	128 (≈ 396 µM)	64 (≈ 198 µM)	32 (≈ 99 µM)	32 (≈ 99 µM)	64 (≈ 198 µM)	128 (≈ 396 µM)	32 (≈ 99 µM)	32 (≈ 99 µM)	256 (≈ 792 µM)	32 (≈ 99 µM)	128 (≈ 396 µM)	512 (≈ 1580 µM)	8 (≈ 24.8 µM)	32 (≈ 99 µM)	32 (≈ 99 µM)	32 (≈ 99 µM)
CCC[C@@H]1C[C@@H](C(=O)N[C@@H]([C@H]2O[C@H](SC)[C@H](O)[C@@H](O)[C@H]2O)[C@H](C)Cl)N(C)C1 [CLINDAMYCIN]	16 (≈ 37.6 µM)	64 (≈ 151 µM)	16 (≈ 37.6 µM)	16 (≈ 37.6 µM)	16 (≈ 37.6 µM)	512 (≈ 1200 µM)	32 (≈ 75.3 µM)	16 (≈ 37.6 µM)	16 (≈ 37.6 µM)	8 (≈ 18.8 µM)	16 (≈ 37.6 µM)	> 1030	16 (≈ 37.6 µM)	128 (≈ 301 µM)	16 (≈ 37.6 µM)	16 (≈ 37.6 µM)	16 (≈ 37.6 µM)	16 (≈ 37.6 µM)	32 (≈ 75.3 µM)	32 (≈ 75.3 µM)
C=C[C@]1(C)C[C@@H](OC(=O)CSC(C)(C)CNC(=O)[C@H](N)C(C)C)[C@]2(C)[C@H](C)CC[C@]3(CCC(=O)[C@H]32)[C@@H](C)[C@@H]1O [VALNEMULIN]	32 (≈ 56.7 µM)	32 (≈ 56.7 µM)	32 (≈ 56.7 µM)	32 (≈ 56.7 µM)	32 (≈ 56.7 µM)	128 (≈ 227 µM)	64 (≈ 113 µM)	32 (≈ 56.7 µM)	128 (≈ 227 µM)	32 (≈ 56.7 µM)	32 (≈ 56.7 µM)	64 (≈ 113 µM)	128 (≈ 227 µM)	128 (≈ 227 µM)	64 (≈ 113 µM)	64 (≈ 113 µM)	128 (≈ 227 µM)	64 (≈ 113 µM)	128 (≈ 227 µM)	64 (≈ 113 µM)
